The values that follow come from ChEMBL document CHEMBL1123760, “Synthesis and oral antifungal activity of novel azolylpropanolones and related compounds” (1987).

Holding throughout (type): functional
The subject of experiment [1] is Candida albicans. Put plainly: In vitro antifungal activity against Candida albicans. The note with it: Candida albicans; read-out: MIC. A digest of the protocol:
(§1)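 Broth microdilution MIC in Sabouraud's glucose broth; final inocula 1 × 10^5 cells/mL (yeast) or 1 × 10^5 conidia/mL (mold and dermatophyte).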

Another experiment concerns Aspergillus fumigatus. Put plainly: In vitro antifungal activity against Aspergillus fumigatus. The settings on record: Aspergillus fumigatus; read-out: MIC. A digest of the protocol: as §1
Experiment [2] deals with Candida albicans. In words: Minimum effective concentration for inhibition of pseudomycelium formation in Candida albicans. The settings on record: Candida albicans; read-out: MEC. The procedure, abridged:
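C. albicans KE-2 (clinical isolate) at a final 1 × 10^6 yeast cells/mL in EMEM with 20% calf serum; compounds diluted by the same microtiter system as for MICs. After incubation, wells were Giemsa-stained (5% in phosphate buffer) and read by microscope. MEC is the lowest concentration preventing typical pseudomycelium formation.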

The subject of the next experiment is Trichophyton benhamiae. In words: In vitro antifungal activity against Trichophyton asteroides. The note with it: Trichophyton benhamiae; read-out: MIC. A digest of the protocol:
as §1

Structures are written as SMILES. In brackets after ≈: the same amount, converted by molar mass.

As usually defined, the MIC is the smallest concentration in the dilution series that meets the test's criterion for growth inhibition.

In the case of `O=C(c1ccccc1)C(O)(Cn1cnnc1)c1ccccc1` (stereo not drawn), the minimal inhibitory concentration (MIC) in the experiment with Candida albicans [1], with Aspergillus fumigatus and with Trichophyton benhamiae was above 100 µg/mL in each case. Also, the minimal effective concentration with Candida albicans [2] is above 20 µg/mL.

Take `O=C1O[C@H](c2cccc(Cl)c2)[C@@](Cn2cncn2)(c2cccc(Cl)c2)O1`: the figures for the MIC in the experiment on Candida albicans [1], in the experiment on Aspergillus fumigatus and in the experiment on Trichophyton benhamiae were 100 µg/mL (≈ 256 µM), above 100 µg/mL and 6.3 µg/mL (≈ 16.1 µM), respectively. In addition, in the experiment with Candida albicans [2], the minimal effective concentration was above 20 µg/mL.

Regarding `O=C1O[C@H](c2ccccc2)[C@@](Cn2cncn2)(c2ccccc2Cl)O1`, the results for the MIC in the experiment on Candida albicans [1], in the experiment on Aspergillus fumigatus and in the experiment with Trichophyton benhamiae were above 100 µg/mL, above 100 µg/mL and 6.3 µg/mL (≈ 17.7 µM), respectively. Further, the minimal effective concentration in the experiment on Candida albicans [2] was determined as 0.31 µg/mL.

Turning to `Fc1ccc([C@H]2OCO[C@]2(Cn2cncn2)c2ccc(Cl)cc2)cc1`, the values for the MIC in the experiment on Candida albicans [1], with Aspergillus fumigatus and in the experiment with Trichophyton benhamiae were above 100 µg/mL, above 100 µg/mL and 0.2 µg/mL (≈ 0.556 µM), respectively. For the same compound, in the experiment on Candida albicans [2], the minimal effective concentration stood at 0.63 µg/mL.

Consider `CC(C)[C@H]1OC(=O)O[C@]1(Cn1cncn1)c1ccc(Cl)cc1`, for which the MIC with Candida albicans [1] is above 100 µg/mL; in the experiment with Aspergillus fumigatus it was above 100 µg/mL; in the experiment on Trichophyton benhamiae, 1.6 µg/mL (≈ 4.97 µM). The minimal effective concentration in the experiment on Candida albicans [2] worked out at 0.31 µg/mL.

As to `CCCC(O)C(O)(Cn1cncn1)c1ccc(Cl)cc1Cl` (stereo not drawn), the minimal inhibitory concentration (MIC) with Candida albicans [1] was above 100 µg/mL; with Aspergillus fumigatus, 50 µg/mL (≈ 151 µM); with Trichophyton benhamiae, 0.1 µg/mL (≈ 0.303 µM). The minimal effective concentration with Candida albicans [2] amounted to 0.04 µg/mL.

In the case of `Cc1ccc(C(O)C(O)(Cn2cncn2)c2ccc(C)cc2)cc1` (stereo not drawn), the figures for the minimum inhibitory concentration (MIC) in the experiment with Candida albicans [1], in the experiment with Aspergillus fumigatus and in the experiment on Trichophyton benhamiae were above 100 µg/mL, above 100 µg/mL and 1.6 µg/mL (≈ 4.95 µM), respectively. Further, the minimal effective concentration with Candida albicans [2] was determined as 2.5 µg/mL.

Take `OC(c1cccc(Cl)c1)C(O)(Cn1cncn1)c1cccc(Cl)c1` (stereo not drawn): the MIC in the experiment with Candida albicans [1] was above 100 µg/mL; in the experiment with Aspergillus fumigatus, above 100 µg/mL; with Trichophyton benhamiae, 3.1 µg/mL (≈ 8.51 µM). Besides, the minimal effective concentration with Candida albicans [2] was above 20 µg/mL.

Consider `O=C(c1ccco1)C(O)(Cn1cncn1)c1ccco1` (stereo not drawn), for which the MIC in the experiment with Candida albicans [1] was above 100 µg/mL; in the experiment with Aspergillus fumigatus, above 100 µg/mL; in the experiment with Trichophyton benhamiae, 100 µg/mL (≈ 366 µM). The minimal effective concentration in the experiment on Candida albicans [2] is above 20 µg/mL.

For the compound `CCCC(=O)C(O)(Cn1cncn1)c1ccccc1Cl` (stereo not drawn), the MIC in the experiment on Candida albicans [1] was above 100 µg/mL; with Aspergillus fumigatus, 100 µg/mL (≈ 340 µM); in the experiment with Trichophyton benhamiae, 0.8 µg/mL (≈ 2.72 µM). Also, the minimal effective concentration in the experiment on Candida albicans [2] worked out at 0.04 µg/mL.

For the compound `CC(C)C(O)C(O)(Cn1cncn1)c1ccc(Cl)cc1Cl` (stereo not drawn), the results for the MIC with Candida albicans [1], in the experiment on Aspergillus fumigatus and in the experiment with Trichophyton benhamiae were above 100 µg/mL, 50 µg/mL (≈ 151 µM) and 0.1 µg/mL (≈ 0.303 µM), respectively. Also, in the experiment on Candida albicans [2], the minimal effective concentration came out at 0.04 µg/mL.

On to `CCCCC(O)(Cn1cncn1)C(=O)c1ccc(Cl)cc1Cl` (stereo not drawn), for which the MIC in the experiment with Candida albicans [1] stood at 100 µg/mL (≈ 292 µM); in the experiment on Aspergillus fumigatus it was 50 µg/mL (≈ 146 µM); in the experiment with Trichophyton benhamiae it was 0.1 µg/mL (≈ 0.292 µM). In addition, the minimal effective concentration with Candida albicans [2] amounted to 0.31 µg/mL.

`CCC(O)(Cn1cncn1)C(=O)c1ccc(Cl)cc1Cl` (stereo not drawn): the MIC was above 100 µg/mL in the experiment on Candida albicans [1], above 100 µg/mL with Aspergillus fumigatus and 1.6 µg/mL (≈ 5.09 µM) in the experiment with Trichophyton benhamiae. Further, the minimal effective concentration with Candida albicans [2] was 20 µg/mL.

As for `CCCC[C@H]1OC(=O)O[C@]1(Cn1cncn1)c1ccc(Cl)cc1Cl`, the MIC with Candida albicans [1] is above 100 µg/mL; in the experiment with Aspergillus fumigatus, above 100 µg/mL; in the experiment on Trichophyton benhamiae it was 0.2 µg/mL (≈ 0.54 µM). Also, in the experiment with Candida albicans [2], the minimal effective concentration stood at 0.63 µg/mL.

With `CCC[C@H]1OC(=O)O[C@]1(Cn1cncn1)c1ccc(Cl)cc1Cl`, the MIC in the experiment with Candida albicans [1] is 100 µg/mL (≈ 281 µM); in the experiment with Aspergillus fumigatus, above 100 µg/mL; in the experiment with Trichophyton benhamiae, 1.6 µg/mL (≈ 4.49 µM). Also, the minimal effective concentration in the experiment with Candida albicans [2] stood at 0.16 µg/mL.

In the case of `O=C(c1ccc(F)cc1)C(O)(Cn1cnnc1)c1ccc(Cl)cc1Cl` (stereo not drawn), the MIC in the experiment on Candida albicans [1], in the experiment on Aspergillus fumigatus and in the experiment on Trichophyton benhamiae was above 100 µg/mL each time. For the same compound, the minimal effective concentration in the experiment on Candida albicans [2] was above 20 µg/mL.

In the case of `O=C(c1ccc(F)cc1)C(O)(Cn1cnnc1)c1ccc(F)cc1` (stereo not drawn), the MIC in the experiment with Candida albicans [1], with Aspergillus fumigatus and in the experiment on Trichophyton benhamiae was above 100 µg/mL throughout. Also, the minimal effective concentration with Candida albicans [2] was above 20 µg/mL.

Consider `CC(C)[C@H]1OS(=O)O[C@]1(Cn1cncn1)c1ccc(Cl)cc1` (stereo partly drawn), for which the MIC in the experiment with Candida albicans [1] is above 100 µg/mL; in the experiment on Aspergillus fumigatus, above 100 µg/mL; in the experiment on Trichophyton benhamiae it was 0.4 µg/mL (≈ 1.17 µM). For the same compound, the minimal effective concentration in the experiment with Candida albicans [2] was determined as 0.16 µg/mL.

For `O=C(c1cccs1)C(O)(Cn1ccnc1)c1ccc(Cl)cc1` (stereo not drawn), the MIC with Candida albicans [1] is above 100 µg/mL; in the experiment with Aspergillus fumigatus, above 100 µg/mL; with Trichophyton benhamiae it was 0.8 µg/mL (≈ 2.4 µM). Moreover, the minimal effective concentration with Candida albicans [2] was 5 µg/mL.

As to `CC(O)(c1ccc(Cl)cc1)C(O)(Cn1ccnc1)c1ccc(Cl)cc1` (stereo not drawn), the MIC in the experiment on Candida albicans [1] was above 100 µg/mL; in the experiment with Aspergillus fumigatus, above 100 µg/mL; in the experiment on Trichophyton benhamiae it was 0.8 µg/mL (≈ 2.12 µM). The minimal effective concentration in the experiment on Candida albicans [2] amounted to 1.25 µg/mL.

As to `Clc1ccc([C@@]2(Cn3cncn3)OCO[C@@H]2c2ccccc2)c(Cl)c1`, the MIC with Candida albicans [1] was above 100 µg/mL; in the experiment with Aspergillus fumigatus, 12.5 µg/mL (≈ 33.2 µM); in the experiment on Trichophyton benhamiae, 0.2 µg/mL (≈ 0.532 µM). In addition, in the experiment with Candida albicans [2], the minimal effective concentration came to 0.08 µg/mL.

With `CC(O)(c1ccc(F)cc1)C(O)(Cn1ccnc1)c1ccc(Cl)cc1` (stereo not drawn), the MIC was above 100 µg/mL in the experiment with Candida albicans [1], above 100 µg/mL in the experiment with Aspergillus fumigatus and 0.4 µg/mL (≈ 1.11 µM) with Trichophyton benhamiae. Further, in the experiment on Candida albicans [2], the minimal effective concentration turned out to be 2.5 µg/mL.
